From ChEMBL document CHEMBL2163328, “Inhibition of TNF-α-Induced Inflammation by andrographolide via down-regulation of the PI3K/Akt signaling pathway” (J Nat Prod, 2011) come the findings set out here.

Each structure is given as a SMILES string. Calls of active or inactive are those of the source. The calls are words filed in the database; no cut-off is given here.

One may read the inhibition as the share of the control response that was lost under treatment.

In series [1] the test system is HUVEC. Nature of the series: Inhibition of TNFalpha-stimulated DNA binding activity of NFkappaB in HUVEC at 10 to 25 uM pretreated for 16 hrs before TNFalpha challenge measured after 30 mins by EMSA. It is filed as cell-based. The settings on record: Homo sapiens. Summed up: (§1)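 EMSA: nuclear extracts prepared by hypotonic then hypertonic (400 mM KCl) extraction. 2 μg nuclear protein incubated with biotin-labeled NF-κB probe and poly(dI-dC) at room temperature for 30 min. Complexes separated on 6% TBE-PAGE, transferred to nylon and detected with streptavidin-HRP. Specificity checked with 100-fold excess unlabeled and mutant oligonucleotides.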
Background: Mobility shift assays separate free from complexed probe on a gel.

In series [2] the test system is HUVEC. Nature of the series: Inhibition of TNFalpha-stimulated human ICAM-1 promoter activity expressed in HUVEC assessed as […] activity at 10 to 25 uM pretreated for 30 mins before TNFalpha challenge measured after 5 hrs by luciferase reporter gene assay. In kind it is functional, cell-based. Summed up: (§2)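 HUVEC transiently transfected by nanofection with human ICAM-1 promoter-luciferase (pIC339) plus pSV-β-galactosidase for 4 h. Pretreated 30 min, then TNF-α 1 ng/mL for 5 h. Luciferase activity measured in lysate supernatants and normalized to β-galactosidase activity for transfection efficiency. Three independent experiments.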
In general terms: Reporter assays use an easily measured gene product as a stand-in for the process of interest.

The subject of series [3] is HUVEC. Nature of the series: Inhibition of TNFalpha-stimulated ICAM-1 mRNA expression in HUVEC at 10 to 25 uM pretreated for 16 hrs before TNFalpha challenge measured after 6 hrs by RT-PCR analysis. In kind it is functional, cell-based. The settings on record: Homo sapiens. The method in brief: (§3)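 HUVEC pretreated 16 h, then TNF-α 1 ng/mL for 6 h. Total RNA isolated with TRIzol; 4 μg reverse-transcribed with M-MLV RT and oligo(dT). ICAM-1 amplified for 32 cycles (94 °C 1 min, 55 °C 1 min, 72 °C 2 min) after 95 °C for 5 min. Normalized to GAPDH; products resolved on 1% agarose and quantified by densitometry.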

Series [4] deals with RAC-alpha serine/threonine-protein kinase (Homo sapiens) (UniProt P31749). Nature of the series: Inhibition of activated Akt1 phosphorylation at Ser473 expressed in HUVEC transfected with activated AKT1 assessed as pAKT level at 10 uM after 16 hrs by Western blot analysis (reference value: 272%). It is filed as cell-based. Also noted: scale not given: the % may be the effect or the level left.
Sequence of RAC-alpha serine/threonine-protein kinase (Homo sapiens) (P31749 whole entry): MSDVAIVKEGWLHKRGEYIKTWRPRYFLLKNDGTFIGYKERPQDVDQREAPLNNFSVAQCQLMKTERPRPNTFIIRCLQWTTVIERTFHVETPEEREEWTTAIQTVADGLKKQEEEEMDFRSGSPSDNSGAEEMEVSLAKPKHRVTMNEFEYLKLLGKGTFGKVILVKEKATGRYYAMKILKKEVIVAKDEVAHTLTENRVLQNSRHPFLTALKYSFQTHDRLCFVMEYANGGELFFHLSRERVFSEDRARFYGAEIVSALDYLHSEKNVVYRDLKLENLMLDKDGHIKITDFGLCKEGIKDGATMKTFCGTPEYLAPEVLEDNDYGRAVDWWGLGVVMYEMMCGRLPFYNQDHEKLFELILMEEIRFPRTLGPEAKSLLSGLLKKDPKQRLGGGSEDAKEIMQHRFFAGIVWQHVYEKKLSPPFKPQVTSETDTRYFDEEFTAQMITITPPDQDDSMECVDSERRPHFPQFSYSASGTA

Series [5] can be described thus: Cytotoxicity against TNFalpha-stimulated HUVEC assessed as cell viability at 5 uM pretreated for 16 hrs before TNFalpha challenge measured after 6 hrs by MTT assay (reference value: 103.8 +/- 6.1%). In kind it is cell-based. The note with it: human, TNFalpha-stimulated HUVEC cells; read-out: Activity. On the technique in general: Tetrazolium dyes change colour on reduction, which living cells bring about.

Series [6] deals with Transcription factor p65 (Homo sapiens) (UniProt Q04206). Nature of the series: Inhibition of TNFalpha-stimulated NFkappaB activation in HUVEC assessed as reduction of nuclear p65 level at 20 uM pretreated for 16 hrs before TNFalpha challenge measured after 30 mins by […].
Sequence of Transcription factor p65 (Homo sapiens) (Q04206 whole entry): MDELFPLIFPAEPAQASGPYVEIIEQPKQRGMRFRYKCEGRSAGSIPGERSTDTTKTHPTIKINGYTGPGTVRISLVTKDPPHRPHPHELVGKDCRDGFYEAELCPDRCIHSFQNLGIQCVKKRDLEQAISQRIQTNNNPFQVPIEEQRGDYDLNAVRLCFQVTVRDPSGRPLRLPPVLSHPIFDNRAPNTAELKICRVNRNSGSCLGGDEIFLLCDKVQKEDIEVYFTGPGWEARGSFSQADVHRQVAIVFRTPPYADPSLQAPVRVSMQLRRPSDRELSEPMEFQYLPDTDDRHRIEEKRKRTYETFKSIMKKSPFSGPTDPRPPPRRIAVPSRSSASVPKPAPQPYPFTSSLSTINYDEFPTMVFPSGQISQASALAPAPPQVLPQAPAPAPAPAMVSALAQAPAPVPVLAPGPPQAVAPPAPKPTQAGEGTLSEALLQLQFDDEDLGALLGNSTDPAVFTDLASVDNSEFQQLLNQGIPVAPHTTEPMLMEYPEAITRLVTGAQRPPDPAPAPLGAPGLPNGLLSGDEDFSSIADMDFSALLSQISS
Series [7] can be described thus: Cytotoxicity against TNFalpha-stimulated HUVEC assessed as cell viability at 20 uM pretreated for 16 hrs before TNFalpha challenge measured after 6 hrs by MTT assay (reference value: 103.8 +/- 6.1%). It is filed as cell-based. The note with it: human, TNFalpha-stimulated HUVEC cells; read-out: Activity.
The test system of series [8] is HUVEC. Nature of the series: Inhibition of TNFalpha-stimulated ICAM-1 mRNA expression in HUVEC at 20 uM pretreated for 16 hrs before TNFalpha challenge measured after 6 hrs by RT-PCR analysis. The settings on record: Homo sapiens. In kind it is functional, cell-based. The method in brief: as §3
Series [9] has as its target RAC-alpha serine/threonine-protein kinase (Homo sapiens) (UniProt P31749). Nature of the series: Inhibition of TNFalpha-stimulated AKT1-mediated ICAM-1 expression in HUVEC assessed as ICAM1 level at 10 uM pretreated for 16 hrs before TNFalpha challenge measured after 6 hrs by Western blot analysis (reference value: 345%). It is filed as cell-based. Set-up: scale not given: the % may be the effect or the level left.

Series [10] shares this target. Nature of the series: Inhibition of TNFalpha-stimulated Akt1 phosphorylation at Ser473 assessed as pAKT level in HUVEC at 10 uM pretreated for 16 hrs before TNFalpha challenge measured after 6 hrs by Western blot analysis (reference value: 249%). Set-up: scale not given: the % may be the effect or the level left.
Series [11] can be described thus: Cytotoxicity against TNFalpha-stimulated HUVEC assessed as cell viability at 10 uM pretreated for 16 hrs before TNFalpha challenge measured after 6 hrs by MTT assay (reference value: 103.8 +/- 6.1%). In kind it is cell-based. The settings on record: human, TNFalpha-stimulated HUVEC cells; read-out: Activity.
In series [12] the test system is HUVEC. Nature of the series: Toxicity assessed as induction of HUVEC adhesion to BCECF-AM-labeled human HL60 cells by fluorescence assay. In kind it is cell-based. Summed up: (§4)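 HUVEC grown to 80% confluence, pretreated 16 h, then TNF-α 1 ng/mL for 6 h. Co-incubated with 4 × 10^5 BCECF-AM-labeled HL-60 cells per well, 37 °C, 30 min. Nonadherent cells removed by inverted centrifugation at 100g for 5 min. Bound cells lysed in 1% SDS; fluorescence read at ex 490/em 520 nm and converted to adherent cells/well by standard curve. Three independent experiments.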

In series [13] the target is RAC-alpha serine/threonine-protein kinase (Homo sapiens) (UniProt P31749). Nature of the series: Inhibition of TNFalpha-stimulated Akt1 phosphorylation at Ser473 in HUVEC at 20 uM pretreated for 16 hrs before TNFalpha challenge measured after 15 mins by Western blot analysis.
For series [14] the target is unchanged. Nature of the series: Inhibition of TNFalpha-stimulated ICAM-1 expression in HUVEC transfected with activated AKT1 assessed as ICAM1 level at 10 uM incubated for 16 hrs by Western blot (reference value: 249%). It is filed as cell-based. Set-up: scale not given: the % may be the effect or the level left.
The test system of series [15] is HUVEC. Nature of the series: Toxicity in HUVEC assessed as induction of ICAM-1 expression at 5 to 20 uM measured after 6 hrs by Western blot analysis. In kind it is cell-based. The settings on record: human.
The subject of series [16] is HUVEC. Nature of the series: Inhibition of TNFalpha-stimulated NFkappaB activation in HUVEC assessed as reduction of IkappaB degradation at 20 uM pretreated for 16 hrs before TNFalpha challenge measured after 30 mins by […]. In kind it is cell-based. The note with it: Homo sapiens.
Series [17] deals with HUVEC. Nature of the series: Inhibition of TNFalpha-stimulated human ICAM-1 promoter activity expressed in HUVEC assessed as […] activity at 20 uM pretreated for 30 mins before TNFalpha challenge measured after 5 hrs by luciferase reporter gene assay. It is filed as functional, cell-based. Summed up:
as §2

Series [18] relates to HUVEC. Nature of the series: Induction of NFkappaB activation in HUVEC by EMSA. In kind it is cell-based. The settings on record: Homo sapiens. The method in brief: as §1
Series [19] has as its system HUVEC. Nature of the series: Inhibition of TNFalpha-stimulated HUVEC adhesion to BCECF-AM-labeled human HL60 cells at 20 uM pretreated for 16 hrs before TNFalpha challenge measured after 6 hrs by fluorescence assay. It is filed as functional. The method in brief: as §4
Series [20] has as its system HUVEC. Nature of the series: Inhibition of TNFalpha-stimulated DNA binding activity of NFkappaB in HUVEC at 5 to 20 uM pretreated for 16 hrs before TNFalpha challenge measured after 30 mins by EMSA. In kind it is cell-based. The settings on record: Homo sapiens. Summed up: as §1
Series [21] addresses RAC-alpha serine/threonine-protein kinase (Homo sapiens) (UniProt P31749). Nature of the series: Induction of Akt1 phosphorylation at Ser473 expressed in HUVEC by Western blot analysis. In kind it is cell-based.
Series [22] has as its system HUVEC. Nature of the series: Inhibition of TNFalpha-stimulated total ICAM-1 expression in HUVEC at 5 to 20 uM pretreated for 16 hrs before TNFalpha challenge measured after 6 hrs by Western blot analysis. It is filed as functional, cell-based. The settings on record: Homo sapiens. The method in brief:
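HUVEC pretreated 16 h, then TNF-α 1 ng/mL for 6 h. Lysed in Tris/EDTA/PMSF/aprotinin buffer at pH 7.4; equal protein run on SDS-PAGE and transferred to PVDF. Blocked in 5% milk at 4 °C overnight, probed with anti-ICAM-1 and HRP secondary. ECL detection with densitometric quantitation. Means ± SD, n = 3.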

The test system of series [23] is HUVEC. Nature of the series: Inhibition of TNFalpha-stimulated cell surface ICAM-1 expression in HUVEC at 5 to 20 uM pretreated for 16 hrs before TNFalpha challenge measured after 6 hrs by flow cytometry. It is filed as functional, cell-based. The note with it: Homo sapiens. Summed up:
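Cell-surface ICAM-1 by flow cytometry. HUVEC pretreated 16 h, then TNF-α 1 ng/mL for 6 h. Cells detached with trypsin and stained with FITC anti-ICAM-1 at 4 °C for 45 min in the dark. Washed three times in cold PBS before analysis. Three independent experiments.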

Turning to `O=c1cc(N2CCOCC2)oc2c(-c3ccccc3)cccc12`, the inhibition entry with HUVEC [1], with HUVEC [2] and with HUVEC [3] was “Active” in each case.

`C=C1CC[C@@H]2[C@](C)(CO)[C@H](O)CC[C@@]2(C)[C@@H]1C/C=C1/C(=O)OC[C@H]1O` [ANDROGRAPHOLIDE]: the Activity in series [4] was 111%; in series [9] it was 36%; in [10], 127%; in the series with HUVEC [12] it was “Non-toxic”; in series [14] it was 177%; with HUVEC [15], “Non-toxic”. Moreover, the viability at 6 h, 5 µM in series [5] is 96.4%. The inhibition entry (in series [6]; in the series on HUVEC [8]; in series [13]; in the series with HUVEC [16]; in the series with HUVEC [17]; in the series on HUVEC [20]) was “Active” each time. Moreover, the inhibition result in the series on HUVEC [22] and with HUVEC [23] was “Active” throughout. Also, the viability at 6 h, 20 µM in [7] came to 87.5%. Besides, the viability at 6 h, 10 µM in [11] was found to be 94.6%. The outcome (in the series with HUVEC [18]; in series [21]) was inactive. The inhibition at 20 µM in the series on HUVEC [19] came to 73%.
